ChEMBL document CHEMBL4619808, “Tailoring the Physicochemical Properties of Antimicrobial Peptides onto a Thiazole-Based γ-Peptide Foldamer” (J Med Chem, 2020)
In brackets after ≈: the same amount, converted by molar mass. Activity calls are given as the source filed them. The rule behind the calls is not given here.

Assays:
Escherichia coli [1] = assay: Induction of membrane depolarization in Escherichia coli ATCC 8739 incubated for 2 hrs by [DiSC3(5)] probe based fluorescence assay; assay type: functional, organism-based
Outline: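 E. coli ATCC8739 grown 2 h at 37°C in Mueller-Hinton broth, washed and resuspended in 20 mM glucose/5 mM HEPES pH 7.2 to OD600 0.05. DiSC3(5) added at 0.6 µM final and preincubated at 37°C until fluorescence stabilized. Compound added at 0.19–12.5 µM final; fluorescence (ex 620, em 670 nm) followed over 30 min. Duplicate, three independent experiments.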

Escherichia coli [2] = assay: Antimicrobial activity against Escherichia coli ATCC 8739 assessed as induction of blisters and protruding vesicles on cell surface at 1 to 8 times MIC incubated for 60 mins by surface electron microscopy; assay type: functional, organism-based
Escherichia coli [3] = assay: Antimicrobial activity against Escherichia coli ATCC 8739 assessed as induction of spherical elements around bacteria at 1 to 8 times MIC incubated for 60 mins by surface electron microscopy; assay type: functional, organism-based
Escherichia coli [4] = assay: Antimicrobial activity against Escherichia coli ATCC 8739 assessed as increase in region of cellular aggregation at 1 to 8 times MIC incubated for 60 mins by surface electron microscopy; assay type: functional, organism-based
Bacillus subtilis [5] = assay: Antimicrobial activity against Bacillus subtilis ATCC 6633 assessed as inhibition of microbial growth incubated for 24 hrs; assay type: functional; conditions: ATCC 6633, 24 h
Outline: (§1)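 Broth microdilution. Strains grown overnight on TSA at 37°C, suspended to 10⁸ CFU/mL in Tryptone-Sel, then diluted to 10⁶ CFU/mL in double-strength Mueller-Hinton broth. Two-fold serial dilutions in sterile water (pH 7.4–7.7) mixed 1:1 with inoculum. Incubation 24 h at 37°C. MIC is the lowest concentration inhibiting growth. Duplicate wells, three independent experiments.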

Staphylococcus aureus [6] = assay: Antimicrobial activity against Staphylococcus aureus ATCC 6538 assessed as inhibition of microbial growth incubated for 24 hrs; assay type: functional; conditions: ATCC 6538, 24 h; outline: as §1
Enterococcus faecalis [7] = assay: Antimicrobial activity against Enterococcus faecalis ATCC 29121 assessed as inhibition of microbial growth incubated for 24 hrs; assay type: functional; conditions: ATCC 29121, 24 h; outline: as §1
Escherichia coli [8] = assay: Antimicrobial activity against Escherichia coli ATCC 8739 assessed as inhibition of microbial growth incubated for 24 hrs; assay type: functional; conditions: ATCC 8739, 24 h; outline: as §1
Pseudomonas aeruginosa [9] = assay: Antimicrobial activity against Pseudomonas aeruginosa ATCC 9027 assessed as inhibition of microbial growth incubated for 24 hrs; assay type: functional; conditions: ATCC 9027, 24 h; outline: as §1
Candida albicans [10] = assay: Antimicrobial activity against Candida albicans ATCC 10231 assessed as inhibition of microbial growth incubated for 48 hrs; assay type: functional; conditions: ATCC 10231, 48 h
Outline: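 C. albicans grown 48 h on Sabouraud at 20–25°C, suspended to 10⁸ CFU/mL, then diluted to 10⁶ CFU/mL in double-strength Mueller-Hinton broth. Two-fold serial dilutions in water (pH 7.4–7.7) mixed 1:1 with inoculum. Incubation 48 h at 25°C. MIC is the lowest concentration inhibiting growth. Duplicate wells, three independent experiments.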

[11] = Hemolytic activity in human RBC assessed as induction of hemolysis incubated for 1 hr; assay type: cell-based, Erythrocyte; conditions: red blood cells (erythrocytes), read-out: HD50
Outline: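 Human RBCs washed in PBS and used at 5% packed cell volume, mixed 1:1 with two-fold serial dilutions in PBS (pH 7.4–7.7). Incubation 1 h at 37°C, then centrifugation at 1500g for 10 min at 5°C. Supernatant absorbance read at 490 nm against PBS (0%) and 1% SDS/Tris (100%) controls. HC50 from three independent experiments, double duplicate.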

Bacillus subtilis [12] = assay: Microbicidal activity against Bacillus subtilis ATCC 6633 assessed as inhibition of colony growth incubated for 24 hrs followed by replating and further incubated for 24 hrs; assay type: functional; conditions: ATCC 6633, 24 h
Staphylococcus aureus [13] = assay: Microbicidal activity against Staphylococcus aureus ATCC 6538 assessed as inhibition of colony growth incubated for 24 hrs followed by replating and further incubated for 24 hrs; assay type: functional; conditions: ATCC 6538, 24 h
Enterococcus faecalis [14] = assay: Microbicidal activity against Enterococcus faecalis ATCC 29121 assessed as inhibition of colony growth incubated for 24 hrs followed by replating and further incubated for 24 hrs; assay type: functional; conditions: ATCC 29121, 24 h
Escherichia coli [15] = assay: Microbicidal activity against Escherichia coli ATCC 8739 assessed as inhibition of colony growth incubated for 24 hrs followed by replating and further incubated for 24 hrs; assay type: functional; conditions: ATCC 8739, 24 h
Pseudomonas aeruginosa [16] = assay: Microbicidal activity against Pseudomonas aeruginosa ATCC 9027 assessed as inhibition of colony growth incubated for 24 hrs followed by replating and further incubated for 24 hrs; assay type: functional; conditions: ATCC 9027, 24 h
Candida albicans [17] = assay: Microbicidal activity against Candida albicans ATCC 10231 assessed as inhibition of colony growth incubated for 48 hrs followed by replating and further incubated for 48 hrs; assay type: functional; conditions: ATCC 10231, 48 h
Escherichia coli [18] = assay: Antimicrobial activity against Escherichia coli ATCC 8739 assessed as reduction in viable bacterial cell count at 1 times MIC incubated up to 120 mins by time kill assay relative to control; assay type: functional
Escherichia coli [19] = assay: Antimicrobial activity against Escherichia coli ATCC 8739 assessed as reduction in viable bacterial cell count at 8 times MIC incubated up to 120 mins by time kill assay relative to control; assay type: functional
Escherichia coli [20] = assay: Antimicrobial activity against Escherichia coli ATCC 8739 assessed as reduction in viable bacterial cell count at 4 to 8 times MIC incubated for 40 to 60 mins by time kill assay relative to control; assay type: functional, organism-based
Escherichia coli [21] = assay: Antimicrobial activity against Escherichia coli ATCC 8739 assessed as effect on bacterial morphology by measuring bacterial length at 1 to 8 times MIC incubated for 60 mins by surface electron microscopy (reference value: 2 micrometer); assay type: functional
Escherichia coli [22] = assay: Antimicrobial activity against Escherichia coli ATCC 8739 assessed as inhibition of microbial growth measured after 8 passes in presence of sublethal compound concentration concentrations; assay type: functional

MIC (Bacillus subtilis [5]): 0.6 µM | MIC (Staphylococcus aureus [6]): 3.1 µM | MIC (Enterococcus faecalis [7]): 20.8 µM | MIC (Escherichia coli [8]): 1.8 µM | MIC (Pseudomonas aeruginosa [9]): 4.2 µM | MIC (Candida albicans [10]): 6.2 µM
SMILES: CC(=O)N[C@@H](CCCNC(=N)N)c1nc(C)sc1C(=O)N[C@@H](C)c1nc(CCCNC(=N)N)sc1C(=O)N[C@@H](C)c1nc(C)sc1C(=O)N[C@@H](CCCNC(=N)N)c1nc(C)sc1C(=O)N[C@@H](C)c1nc(CCCNC(=N)N)sc1C(=O)N[C@@H](C)c1nc(C)sc1C(=O)N[C@@H](CCCNC(=N)N)c1nc(C)sc1C(=O)N[C@@H](C)c1nc(CCCNC(=N)N)sc1C(=O)N[C@@H](C)c1nc(C)sc1C(=O)N[C@@H](CCCNC(=N)N)c1nc(C)sc1C(=O)N[C@@H](C)c1nc(CCCNC(=N)N)sc1C(=O)N[C@@H](C)c1nc(C)sc1C(N)=O
Activity (Escherichia coli [1]): Dose-dependent effect | Activity (Escherichia coli [2]): Active | Activity (Escherichia coli [3]): Dose-dependent effect | Activity (Escherichia coli [4]): Active | HC50 at 1 h [11]: > 100 µM | MBC (Bacillus subtilis [12]): 0.8 µM (≈ 2.21 µg/mL) | MBC (Staphylococcus aureus [13]): 7.8 µM (≈ 21.5 µg/mL) | MBC (Enterococcus faecalis [14]): 25 µM (≈ 69 µg/mL) | MBC (Escherichia coli [15]): 2.3 µM (≈ 6.34 µg/mL) | MBC (Pseudomonas aeruginosa [16]): 4.7 µM (≈ 13 µg/mL) | MBC (Candida albicans [17]): 6.2 µM (≈ 17.1 µg/mL) | Activity (Escherichia coli [18]): 0.95 log10CFU/ml | Activity (Escherichia coli [19]): 4.73 log10CFU/ml | Activity (Escherichia coli [20]): Active | Activity (Escherichia coli [21]): 1.3 um | MIC (Escherichia coli [22]): Active
